This is an account of results in ChEMBL document CHEMBL1153991, “Anthranilamide-based N,N-dialkylbenzamidines as potent and orally bioavailable factor Xa inhibitors: P4 SAR” (Bioorg Med Chem Lett, 2009).

Molecules are shown by their SMILES.

In series [1] the target is Coagulation factor X (Homo sapiens, UniProt P00742). As to the kind of experiment: Inhibition of Factor 10a.
The test system of series [2] is Plasma. As to the kind of experiment: Anticoagulant activity in human plasma assessed as concentration required to double the thrombin generation time. In kind it is functional.
A short description of series [3]: Protein binding in human plasma. The class given is ADME, cell-free. The following applies: read-out: PB (converted). In outline:
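Plasma protein binding measured by ultrafiltration. Working solution added 1/100 to EDTA human plasma to a final 10 µM, incubated 37 °C for 30 min. Triplicate aliquots were centrifuged through filter devices for 25 min at 32 °C. Filtrate was mixed with acetonitrile containing internal standard and quantified by LC/MS/MS against standards prepared in ultrafiltered plasma.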

Series [4] in a line: Oral bioavailability in Sprague-Dawley rat at 6 mg/kg. As to conditions: in vivo. In kind it is ADME, organism-based. In short, it runs like this:
(§1)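 Sprague–Dawley rats dosed 0.4 mg/kg IV and 6 mg/kg PO. Derived PK parameters: F (%), t1/2 (h), CL (mL/min/kg), Vd (L/kg).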

Series [5] in a line: Half life in Sprague-Dawley rat at 0.4 mg/kg, iv and 6 mg/kg, po. In kind it is ADME, organism-based. As to conditions: in vivo. In short, it runs like this:
as §1

Series [6] can be described thus: Clearance in Sprague-Dawley rat at 0.4 mg/kg, iv and 6 mg/kg, po. The class given is ADME, organism-based. As to conditions: in vivo. In outline:
as §1

A short description of series [7]: Volume of distribution in Sprague-Dawley rat at 0.4 mg/kg, iv and 6 mg/kg, po. The class given is ADME, organism-based. As to conditions: in vivo. In short, it runs like this: as §1
Series [8] in a line: Oral bioavailability in Beagle dog at 0.5 mg/kg. In kind it is ADME, organism-based, Canis lupus familiaris. As to conditions: in vivo. In outline: (§2)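 Beagle dogs dosed 0.1 mg/kg IV and 0.5 mg/kg PO. Derived PK parameters: F (%), t1/2 (h), CL (mL/min/kg), Vd (L/kg).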
Series [9] in a line: Clearance in Beagle dog at 0.1 mg/kg, iv and 0.5 mg/kg, po. In kind it is ADME, organism-based, Canis lupus familiaris. The following applies: in vivo. In short, it runs like this:
as §2

Series [10] can be described thus: Volume of distribution in Beagle dog at 0.1 mg/kg, iv and 0.5 mg/kg, po. In kind it is ADME, organism-based, Canis lupus familiaris. The following applies: in vivo. In outline:
as §2

Series [11] in a line: Half life in Beagle dog at 0.1 mg/kg, iv and 0.5 mg/kg, po. As to conditions: in vivo.
A short description of series [12]: Oral bioavailability in rat. In kind it is ADME, organism-based. As to conditions: in vivo.
Series [13] addresses Prothrombin (Homo sapiens, UniProt P00734). In words: Inhibition of thrombin.
The nature of series [14]: Inhibition of trypsin.
Series [15] addresses Tissue-type plasminogen activator (Homo sapiens, UniProt P00750). As to the kind of experiment: Inhibition of tissue plasminogen activator.
Series [16] has as its target Plasminogen (Homo sapiens, UniProt P00747). In words: Inhibition of plasmin.
Series [17] can be described thus: Inhibition of kallikrein.
The target of series [18] is Vitamin K-dependent protein C (Homo sapiens) (UniProt P04070). As to the kind of experiment: Inhibition of activated protein C.
The nature of series [19]: Volume of distribution in rat. In kind it is ADME, organism-based. The following applies: in vivo.

Coagulation factor X, sequence (P00742 41-179 limits assumed): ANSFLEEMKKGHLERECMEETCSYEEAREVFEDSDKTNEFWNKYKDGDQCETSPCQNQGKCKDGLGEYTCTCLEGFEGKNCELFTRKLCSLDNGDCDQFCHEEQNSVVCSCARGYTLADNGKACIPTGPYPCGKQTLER
Coagulation factor X, sequence (P00742 235-488 limits assumed): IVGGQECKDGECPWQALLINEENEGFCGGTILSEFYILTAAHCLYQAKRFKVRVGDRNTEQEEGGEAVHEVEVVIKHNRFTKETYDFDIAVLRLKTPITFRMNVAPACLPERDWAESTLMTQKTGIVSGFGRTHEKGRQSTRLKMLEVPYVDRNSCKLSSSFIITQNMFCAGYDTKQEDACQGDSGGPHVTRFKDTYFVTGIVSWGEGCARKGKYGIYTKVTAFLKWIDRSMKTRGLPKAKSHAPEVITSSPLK
Plasminogen, sequence (P00747 97-580 limits assumed): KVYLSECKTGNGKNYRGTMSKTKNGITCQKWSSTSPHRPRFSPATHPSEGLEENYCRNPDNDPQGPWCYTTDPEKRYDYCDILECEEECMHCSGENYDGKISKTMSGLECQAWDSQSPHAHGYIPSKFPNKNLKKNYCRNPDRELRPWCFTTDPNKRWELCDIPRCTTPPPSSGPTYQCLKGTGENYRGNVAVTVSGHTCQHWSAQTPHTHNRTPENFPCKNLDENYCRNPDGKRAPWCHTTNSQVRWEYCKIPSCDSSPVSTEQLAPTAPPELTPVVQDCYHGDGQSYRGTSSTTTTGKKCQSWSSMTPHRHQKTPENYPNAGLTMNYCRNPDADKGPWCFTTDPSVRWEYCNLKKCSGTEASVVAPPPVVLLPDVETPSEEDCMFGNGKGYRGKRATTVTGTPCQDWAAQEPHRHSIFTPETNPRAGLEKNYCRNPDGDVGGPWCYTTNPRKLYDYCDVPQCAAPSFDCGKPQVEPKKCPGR
Plasminogen, sequence (P00747 581-810 limits assumed): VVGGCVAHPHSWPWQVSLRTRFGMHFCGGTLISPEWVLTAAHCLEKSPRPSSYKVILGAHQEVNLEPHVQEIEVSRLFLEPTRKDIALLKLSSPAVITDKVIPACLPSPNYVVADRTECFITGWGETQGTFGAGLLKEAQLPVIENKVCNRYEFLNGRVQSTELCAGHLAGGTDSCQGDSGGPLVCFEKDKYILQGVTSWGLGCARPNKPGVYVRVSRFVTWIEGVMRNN
Tissue-type plasminogen activator, sequence (P00750 whole entry): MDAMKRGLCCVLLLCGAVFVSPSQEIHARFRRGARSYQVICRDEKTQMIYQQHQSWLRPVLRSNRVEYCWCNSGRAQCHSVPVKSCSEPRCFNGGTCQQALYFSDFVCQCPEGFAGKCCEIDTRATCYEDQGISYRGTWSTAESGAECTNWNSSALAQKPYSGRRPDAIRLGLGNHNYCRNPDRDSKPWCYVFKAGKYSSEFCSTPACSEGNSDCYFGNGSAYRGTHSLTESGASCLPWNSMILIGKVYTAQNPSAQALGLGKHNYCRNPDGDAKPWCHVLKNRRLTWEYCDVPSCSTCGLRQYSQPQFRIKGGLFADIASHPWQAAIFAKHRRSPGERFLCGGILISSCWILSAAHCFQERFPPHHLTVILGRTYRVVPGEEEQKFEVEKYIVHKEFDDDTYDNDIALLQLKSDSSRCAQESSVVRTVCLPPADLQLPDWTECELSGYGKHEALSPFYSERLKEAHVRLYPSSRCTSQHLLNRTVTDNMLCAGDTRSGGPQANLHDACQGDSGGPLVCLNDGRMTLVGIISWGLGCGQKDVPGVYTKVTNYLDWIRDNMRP

On to `CN1CCN=C1c1ccc(C(=O)Nc2ccccc2C(=O)Nc2ccc(Cl)cn2)cc1`, for which half-maximal inhibition in [1] (IC50) required 20 nM. Moreover, the Activity in series [2] came to 1.1 µM. Also, the fraction unbound in series [3] was 0.18. The bioavailability (in general, the share of a dose that reaches the circulation, judged against a reference dose that is usually intravenous) in [4] was 22%; in series [8], 50%. In addition, the figures for the half-life in series [5] and in [11] were above 6 h and 2.2 h, respectively. For the same molecule, the clearance in [6] amounted to 7.1 mL/min/kg; in series [9] it was 49.6 mL/min/kg. Further, the Vd in [7] was 3.7 L/kg; in series [10], 9.2 L/kg.

Take `N=C(NO)c1ccc(C(=O)Nc2ccccc2C(=O)Nc2ccc(Cl)cn2)cc1`: in series [1], 35 nM corresponded to half-maximal inhibition (IC50).

Take `CCNC(=N)c1ccc(C(=O)Nc2ccccc2C(=O)Nc2ccc(Cl)cn2)cc1`: the concentration for half-maximal inhibition (IC50) – broadly, the concentration that inhibits the measured activity by half – in series [1] turned out to be 93 nM.

Regarding `N=C(N)c1ccc(C(=O)Nc2ccccc2C(=O)Nc2ccc(Cl)cn2)cc1`, the IC50 in [1] is 4 nM; in [13], above 10000 nM; in series [14], above 10000 nM; in series [15], above 10000 nM; in series [16], above 10000 nM; in series [17] it was 4900 nM. In series [18], this molecule gave an IC50 above 10000 nM. In series [12], this molecule returned a bioavailability below 5%.

As for `N=C1NCCN1Cc1ccc(C(=O)Nc2ccc(Cl)cc2C(=O)Nc2ccc(Cl)cn2)cc1`, the bioavailability in series [12] is below 1%. In addition, the Activity in series [2] was found to be 0.58 µM.

In [1], `N=C(c1ccc(C(=O)Nc2ccccc2C(=O)Nc2ccc(Cl)cn2)cc1)N1CCS(=O)(=O)CC1` had a half-maximal inhibitory concentration (IC50) of 256 nM.

In [12], `NS(=O)(=O)c1ccccc1-c1ccc(C(=O)Nc2ccccc2C(=O)Nc2ccc(Cl)cn2)cc1` displayed a bioavailability of 35%. Besides, the Activity in series [2] is above 5 µM.

`O=C(Nc1ccccc1C(=O)Nc1ccc(Cl)cn1)c1ccc(C2=NCCCN2)cc1`: the IC50 in series [1] came out at 226 nM.

Regarding `CCN(C)C(=N)c1ccc(C(=O)Nc2ccccc2C(=O)Nc2ccc(Cl)cn2)cc1`, the IC50 in [1] stood at 6 nM.

For `CNC(=N)c1ccc(C(=O)Nc2ccccc2C(=O)Nc2ccc(Cl)cn2)cc1`, half-maximal inhibition in series [1] (IC50) was put at 23 nM.

In the case of `N=C(c1ccc(C(=O)Nc2ccccc2C(=O)Nc2ccc(Cl)cn2)cc1)N1CCCC1`, the IC50 in series [1] worked out at 8 nM.

Molecule `CONC(=N)c1ccc(C(=O)Nc2ccccc2C(=O)Nc2ccc(Cl)cn2)cc1` came in with an IC50 in series [1] of 290 nM.

`O=C(Nc1ccccc1C(=O)Nc1ccc(Cl)cn1)c1ccc(C2=NCCN2)cc1`: the midpoint of inhibition in series [1], the IC50, lay at 316 nM.

Regarding `N=C(c1ccc(C(=O)Nc2ccccc2C(=O)Nc2ccc(Cl)cn2)cc1)N1CCSCC1`, the IC50 in series [1] was found to be 12 nM.

Consider `CCN1CCN=C1c1ccc(C(=O)Nc2ccccc2C(=O)Nc2ccc(Cl)cn2)cc1`, for which the IC50 in series [1] was 64 nM.

`CCN(CC)C(=N)c1ccc(C(=O)Nc2ccccc2C(=O)Nc2ccc(Cl)cn2)cc1` registered an IC50 in series [1] of 10 nM.

For `CN(C)C(=N)c1ccc(C(=O)Nc2ccccc2C(=O)Nc2ccc(Cl)cn2)cc1`, the Activity in [2] amounted to 0.54 µM. Besides, the fraction unbound in [3] was 0.27. For the same molecule, the half-life (in general, the time needed for the level to fall by half in the phase considered) in [5] was 4.3 h; in series [11], 3.5 h. Moreover, the clearance in [6] was determined as 16.8 mL/min/kg; in [9], 45.7 mL/min/kg. In addition, the Vd in series [7] is 6.3 L/kg; in series [10], 13.7 L/kg. The molecule further displayed a bioavailability in series [8] of 69%.

In the case of `N=C(NN)c1ccc(C(=O)Nc2ccccc2C(=O)Nc2ccc(Cl)cn2)cc1`, in series [1], the IC50 stood at 25 nM.

For the molecule `CN(C)NC(=N)c1ccc(C(=O)Nc2ccccc2C(=O)Nc2ccc(Cl)cn2)cc1`, it took 30 nM to reach half-maximal inhibition in [1] (IC50).

`N=C(c1ccc(C(=O)Nc2ccccc2C(=O)Nc2ccc(Cl)cn2)cc1)N1CCCCC1`: in series [1], half-maximal inhibition (IC50) required 3 nM. Also, the Activity in series [2] was 0.36 µM. For the same molecule, the fraction unbound in series [3] was 0.11. For the same molecule, in series [4], the bioavailability came out at 18%. In addition, the half-life in [5] was 6 h. The clearance in series [6] is 32.2 mL/min/kg. This molecule came in with a Vd in series [7] of 16.7 L/kg.

For `N=C(c1ccc(C(=O)Nc2ccccc2C(=O)Nc2ccc(Cl)cn2)cc1)N1CCOCC1`, the IC50 in series [1] is 7 nM.

For the molecule `N=C1OCCN1Cc1ccc(C(=O)Nc2ccc(Cl)cc2C(=O)Nc2ccc(Cl)cn2)cc1`, the Activity in series [2] was determined as 0.56 µM. The same molecule had a Vd in series [19] of 13.6 L/kg.

The molecule `CN1CCCN=C1c1ccc(C(=O)Nc2ccccc2C(=O)Nc2ccc(Cl)cn2)cc1` came in with an IC50 in [1] of 78 nM.

In series [1], `CCCN(C)C(=N)c1ccc(C(=O)Nc2ccccc2C(=O)Nc2ccc(Cl)cn2)cc1` displayed a half-inhibitory concentration (IC50) of 9 nM.

For `CN1CCN(C(=N)c2ccc(C(=O)Nc3ccccc3C(=O)Nc3ccc(Cl)cn3)cc2)CC1`, in [1], the IC50 was found to be 714 nM.

Molecule `N=C(c1ccc(C(=O)Nc2ccccc2C(=O)Nc2ccc(Cl)cn2)cc1)N1CCC1` displayed an IC50 in series [1] of 8 nM.

In [1], `N=C(c1ccc(C(=O)Nc2ccccc2C(=O)Nc2ccc(Cl)cn2)cc1)N1CCNCC1` returned an IC50 of 38 nM.
